From ChEMBL document CHEMBL2029296 (J Med Chem, 2012)
Calls of active or inactive are those of the source. No cut-off for these calls is given here.

Legend:
[1] = molecular target: T1, Adenosine receptor A2b (Homo sapiens, UniProt P29275); experiment: Antagonist activity at human A2B receptor expressed in CHO cells assessed as inhibition of NECA-mediated cAMP accumulation; assay type: functional, cell-based
T1 sequence (P29275 whole entry): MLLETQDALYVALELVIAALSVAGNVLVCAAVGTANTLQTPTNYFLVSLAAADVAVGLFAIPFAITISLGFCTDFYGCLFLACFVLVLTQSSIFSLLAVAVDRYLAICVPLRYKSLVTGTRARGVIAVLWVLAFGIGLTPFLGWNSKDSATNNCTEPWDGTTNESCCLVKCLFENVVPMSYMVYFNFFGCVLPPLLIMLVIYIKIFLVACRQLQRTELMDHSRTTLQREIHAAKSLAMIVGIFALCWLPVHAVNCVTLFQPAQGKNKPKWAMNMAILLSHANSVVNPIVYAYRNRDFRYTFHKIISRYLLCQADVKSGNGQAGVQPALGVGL
How it was run: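 hA2B-expressing CHO cells, 48 h after plating, were preincubated 15 min at 37 °C in DMEM with ADA 1 U/mL and Ro20-1724 20 μM. Antagonist (1 nM–10 μM) was added for 15 min at 37 °C, then 100 nM NECA. Reaction stopped with 0.4 N HCl, lysate neutralized with 4 N KOH, and cAMP measured by competitive protein binding.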

[2] = molecular target: T2, Adenosine receptor A2b (Homo sapiens) (UniProt P29275); experiment: Induction of A2B receptor-mediated cell viability of human Caco2 cells assessed as cell survival at 0.1 to 50 nM after 24 hrs by MTS assay; assay type: cell-based; conditions: Caco-2
T2 sequence (whole entry): T1 sequence (P29275 whole entry)
How it was run: (§1)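 Caco-2 cells grown in DMEM with 10% FBS, 2 mM L-glutamine and penicillin/streptomycin at 37 °C, 5% CO2, seeded at 5000 cells/well. Next day, antagonist (0.1–50 nM) added, alone or 5 min before 100 nM NECA, for 24 h. Viability read by MTS formazan absorbance at 490 nm. Background subtracted, expressed as % untreated control, duplicate or triplicate, ≥3 experiments.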

[3] = molecular target: T3, Adenosine receptor A1 (Homo sapiens, UniProt P30542); experiment: Displacement of [3H]DPCPX from human A1 adenosine receptor expressed in CHO cell membrane; assay type: cell membranes
T3 sequence (P30542 whole entry): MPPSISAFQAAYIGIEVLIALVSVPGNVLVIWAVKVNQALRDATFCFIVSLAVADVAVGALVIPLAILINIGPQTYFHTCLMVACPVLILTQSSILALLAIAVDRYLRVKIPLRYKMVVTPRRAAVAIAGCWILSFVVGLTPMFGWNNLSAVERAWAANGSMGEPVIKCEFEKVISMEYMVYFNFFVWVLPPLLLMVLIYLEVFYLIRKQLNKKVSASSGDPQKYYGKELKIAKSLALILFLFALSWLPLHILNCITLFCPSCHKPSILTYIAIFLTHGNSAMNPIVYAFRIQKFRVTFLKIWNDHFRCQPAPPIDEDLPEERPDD

[4] = molecular target: Adenosine receptor A2a (Homo sapiens, UniProt P29274); experiment: Displacement of [3H]NECA from human A2A adenosine receptor expressed in CHO cell membrane; assay type: cell membranes
Sequence of Adenosine receptor A2a (P29274 whole entry): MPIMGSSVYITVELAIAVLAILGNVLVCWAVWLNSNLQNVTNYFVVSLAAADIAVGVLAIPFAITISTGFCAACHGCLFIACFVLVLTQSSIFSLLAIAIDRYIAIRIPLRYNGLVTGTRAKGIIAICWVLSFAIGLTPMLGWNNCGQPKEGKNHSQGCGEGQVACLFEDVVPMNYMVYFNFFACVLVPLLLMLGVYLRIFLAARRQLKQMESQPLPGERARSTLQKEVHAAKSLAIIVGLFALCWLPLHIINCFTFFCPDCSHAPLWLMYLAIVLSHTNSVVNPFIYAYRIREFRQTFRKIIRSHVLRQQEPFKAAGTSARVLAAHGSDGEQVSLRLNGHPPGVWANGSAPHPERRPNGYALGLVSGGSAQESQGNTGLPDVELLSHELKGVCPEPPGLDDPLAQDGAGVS

[5] = molecular target: T2, Adenosine receptor A2b (Homo sapiens); experiment: Antagonist activity at A2B receptor in human Caco2 cells assessed as reversal of NECA-induced cell death at 0.1 to 50 nM after 24 hrs by MTS assay; assay type: functional, cell-based; conditions: Caco-2; how it was run: as §1
[6] = molecular target: T4, Adenosine receptor A3 (Homo sapiens, UniProt P0DMS8); experiment: Displacement of [125I]AB-MECA from human A3 adenosine receptor expressed in CHO cell membrane; assay type: cell membranes
T4 sequence (P0DMS8 whole entry): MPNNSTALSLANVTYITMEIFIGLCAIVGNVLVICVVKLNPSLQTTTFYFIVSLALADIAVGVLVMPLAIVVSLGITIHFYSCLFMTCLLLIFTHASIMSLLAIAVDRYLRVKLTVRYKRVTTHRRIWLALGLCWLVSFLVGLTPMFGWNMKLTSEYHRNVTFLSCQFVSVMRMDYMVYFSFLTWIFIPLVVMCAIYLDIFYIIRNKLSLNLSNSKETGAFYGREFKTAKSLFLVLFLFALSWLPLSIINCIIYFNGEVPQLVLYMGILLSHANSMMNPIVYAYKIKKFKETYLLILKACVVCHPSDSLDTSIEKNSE

SMILES	IC50 [1] [nM]	Activity [2]	Ki [3] [nM]	Ki [4] [nM]	inhibition [5]	Ki [6] [nM]
O=c1c(-c2ccccc2)nnc2n(-c3ccc(Cl)cc3)c3ccccc3n12	2.42	inactive	1360	> 10000	Active	> 1000
Cn1c2ccccc2n2c(=O)c(-c3ccco3)nnc12	20.4		211	2610		> 1000
O=c1c(-c2ccco2)nnc2n(-c3ccc(Cl)cc3)c3ccccc3n12	2.11	inactive	> 10000	50.6	Active	702
O=c1c(-c2ccco2)nnc2n(Cc3ccccc3)c3ccccc3n12	10		> 10000	156		> 1000
O=c1c(-c2ccccc2)nnc2n(Cc3ccccc3)c3ccccc3n12	54.3		299	> 10000		> 1000
O=c1c(-c2ccco2)nnc2n(CCc3ccccc3)c3ccccc3n12	5.34		> 10000	15.8		> 1000
O=c1c(-c2ccco2)nnc2n(-c3ccccc3)c3ccccc3n12	3200		> 10000	3280	Active	> 1000
O=c1c(-c2ccccc2)nnc2n(-c3ccccc3)c3ccc(Cl)cc3n12	3.1	inactive	> 10000	> 10000	Active	> 1000
Oc1c(-c2ccccc2)nnc2nc3ccccc3n12	1.4	inactive	728		Active	> 1000
O=c1c(-c2ccccc2)nnc2n(CCc3ccccc3)c3ccccc3n12	2.5	inactive	> 10000	> 10000	Active	328
Oc1c(-c2ccco2)nnc2nc3ccccc3n12	15.3		25			> 1000
O=c1c(-c2ccccc2)nnc2n(-c3ccccc3)c3ccccc3n12	15		83	> 10000		> 1000
Cn1c2ccccc2n2c(=O)c(-c3ccccc3)nnc12	58		62	> 10000		> 1000
O=c1c(-c2ccco2)nnc2n(-c3ccccc3)c3ccc(Cl)cc3n12	7850		> 10000	> 10000	Active	> 1000
